The values below come from PubChem BioAssay.

The list shows a part of the results. Values without a mark were called inactive. Active and inactive are the calls of the source.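 The calls were made as follows, unless noted: active = mean activation over triplicate wells above the hit cutoff derived from the earlier primary screen (cut at about 11% in these data); inactive = the rest.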

The target in assay [1] is Oxysterols receptor LXR-beta (Homo sapiens) (UniProt P55055). Nature of the assay: LXR agonists, Gal4 luciferase reporter, confirmation, counter-screen for hcDAF-12 agonist project, cell-based, luminescence, HEK293, H. contortus campaign (AID 743027;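 active = mean percent activation of the reporter above a cutoff set as the average over tested compounds plus their standard deviation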). The following applies: HEK293 Gal4-LXR tk-luc reporter, 24 h, at 6.8 µM, hits give high values, normalized: DMSO 0%, positive control 100%. In outline: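 material = Gal4-LXR and tk-luc reporter transfected HEK293 cells | benchmarks = DMSO low control, positive-control high control | compound dosing = one nominal 6.8 µM dose, 0.68% DMSO | repeats = three replicates per compound | times = 24 h compound exposure at 37 °C, 5% CO2 | detection = One-Glo luciferase luminescence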

The test system of assay [2] is Nuclear hormone receptor DAF-12 (Haemonchus contortus). Briefly: H. contortus DAF-12 receptor agonists, confirmation, cell-based, luminescence, HEK293, lit1-tk-luc, triplicate (AID 743032;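 active = mean activation across triplicate tests above the threshold derived from the earlier primary screen, cut at about 5.5% in these data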;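 also: 0% = DMSO only wells and 100% = 3 µM Δ7-dafachronic acid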). The following applies: HEK293 hcDAF-12 lit1-tk-luc reporter, at 6.8 µM, hits give high values, % of Δ7-dafachronic acid response.
For assay [3], the system named is DAF-12 nuclear receptor (Heterodera glycines), GAL4-LBD fusion. Briefly: H. glycines DAF-12 receptor agonists, confirmation, cell-based, luminescence, HEK293, GAL4-LBD fusion (AID 743050).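 Also: 0% = DMSO low control and 100% = 2 mM sodium butyrate high control.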 The following applies: HEK293 GAL4-hgDAF12 luciferase reporter, agonist mode; at 6.8 µM; hits give high values; percent of butyrate response.
For assay [4], the target named is Oxysterols receptor LXR-beta (Homo sapiens) (UniProt P55055). Briefly: LXR agonists, Gal4 luciferase reporter, confirmation, counter-screen for hgDAF-12 agonist project, cell-based, luminescence, HEK293, H. glycines campaign (AID 743051;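 active = mean activation of the triplicate above a set limit carried over from the primary screen, none filed active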). The settings on record: 24 h, at 6.8 µM, hits give high values. Summed up:
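System: Gal4-LXR luciferase reporter HEK293 cells / Compound: single nominal test compound dose of 6.8 µM / Times: 24 h exposure, 37 °C / Technique: One-Glo luminescence after 15 min / Read-out basis: % activation versus DMSO and positive controls / Benchmarks: DMSO low control, 0.68% final / Replication: n 3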

Chain of Oxysterols receptor LXR-beta (Homo sapiens) (P55055 whole entry, looked up, the tested form may be a part): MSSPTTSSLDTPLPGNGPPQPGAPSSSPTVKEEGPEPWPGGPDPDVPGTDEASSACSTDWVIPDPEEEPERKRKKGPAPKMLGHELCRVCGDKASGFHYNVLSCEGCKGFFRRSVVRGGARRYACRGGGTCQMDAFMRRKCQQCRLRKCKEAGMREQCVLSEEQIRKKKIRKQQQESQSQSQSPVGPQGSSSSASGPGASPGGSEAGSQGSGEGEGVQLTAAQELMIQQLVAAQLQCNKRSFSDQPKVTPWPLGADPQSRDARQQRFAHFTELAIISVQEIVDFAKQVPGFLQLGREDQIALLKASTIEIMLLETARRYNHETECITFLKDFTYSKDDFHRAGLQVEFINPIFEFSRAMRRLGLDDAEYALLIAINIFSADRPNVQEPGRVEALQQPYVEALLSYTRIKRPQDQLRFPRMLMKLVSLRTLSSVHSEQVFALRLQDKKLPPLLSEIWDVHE

In the case of `Cc1cccc(NC(=O)c2ccc3ccccc3n2)n1`, the activation in assay [1] is 1.06%; in assay [2], 10.5% (active); in assay [3], 17% (active); in assay [4], 0.69%.

Consider `Nc1ccc(C(=O)Nc2ccccc2N)cc1`, for which the activation in assay [1] was 1.14%; in assay [2], 9.52% (active); in assay [3], 85.4% (active); in assay [4] it was 0.48%.

In the case of `Oc1cccc2ccc(/C=C/c3ccc(Br)s3)nc12`, the activation in assay [1] was 1.05%; in assay [2] it was 13.8% (active); in assay [3], 15.8% (active); in assay [4], 0.56%.

Take `O=C(Nc1ccccc1)Nc1nc2ccccc2s1`: the activation in assay [1] was 1.95%; in assay [2], 9.44% (active); in assay [3], 20.4% (active); in assay [4], 1.06%.

For `Cc1ccnc(Nc2nc3ccccc3s2)n1`, the activation in assay [1] was 1.72%; in assay [2], 18.5% (active); in assay [3], 15% (active); in assay [4], 1.12%.

In the case of `O=C(c1cnn(-c2ccc(Cl)cc2)c1)c1ccccc1O`, the activation was 1.48% in assay [1], 7.41% (active) in assay [2], 12.9% (active) in assay [3] and 0.81% in assay [4].

As for `CN1CCN(c2ccc(NC(=O)c3ccc4c(c3)OCCO4)cc2Cl)CC1`, the activation in assay [1] was 1.56%; in assay [2], 6.28% (active); in assay [3], 9.5%; in assay [4] it was 0.88%.

As for `O=C(Nc1ncccc1O)c1ccc(C(=O)c2ccccc2)cc1`, the activation in assay [1] was 1.21%; in assay [2] it was 8.51% (active); in assay [3], 84.2% (active); in assay [4], 0.71%.

Regarding `O=c1[nH]c(CCl)nc2cc(-c3ccc(Cl)cc3)sc12`, the activation in assay [1] is 0.52%; in assay [2], 1.27%.

With `CC(=O)Nc1cccc(C(=O)OCC(=O)c2ccc3c(c2)OCO3)c1`, the activation in assay [1] was 1.92%; in assay [2], 8.03% (active); in assay [3], 16.6% (active); in assay [4], 1.1%.

Consider `Cn1c(NC(=O)c2ccccc2)nc2ccccc21`, for which the activation was 1.51% in assay [1], 16.7% (active) in assay [2], 19.1% (active) in assay [3] and 0.86% in assay [4].

As to `OC(c1ccccc1)c1nc(-c2cnc3ccccc3c2)cs1` (stereo unspecified), the activation in assay [1] is 1.85%; in assay [2], 6.14% (active); in assay [3], 26.4% (active); in assay [4], 0.98%.

Turning to `Cc1ccnc(NC(=O)CCNS(=O)(=O)c2ccc(C)c(C)c2)c1`, the activation in assay [1] is 1.16%; in assay [2] it was 5.73% (active); in assay [3], 17.9% (active); in assay [4], 0.55%.

For `c1ccc(Cc2c(-c3ccco3)nc3c4ccccc4ccn23)cc1`, the activation is 1.44% in assay [1], 15.8% (active) in assay [2], 16.6% (active) in assay [3] and 0.76% in assay [4].

Regarding `Brc1ccc2nc(N3CCCC3)sc2c1`, the activation in assay [1] was 0.77%; in assay [2], 5.13%; in assay [3] it was 12.5% (active); in assay [4], 0.64%.

`Cn1c(=NC(=O)c2ccco2)sc2cccc(F)c21`: the activation is 1.46% in assay [1], 15% (active) in assay [2], 22.9% (active) in assay [3] and 0.76% in assay [4].

For the compound `CCOC(=O)c1cn[nH]c1NC(=S)Nc1ccccc1`, the activation was 1.51% in assay [1], 4.78% in assay [2], 15.6% (active) in assay [3] and 1.01% in assay [4].

Consider `Brc1ccc(-c2noc(-c3ccccc3)n2)o1`, for which the activation in assay [1] is 0.77%; in assay [2], 7.78% (active); in assay [3], 18.7% (active); in assay [4], 0.75%.

On to `Cc1cc(OCc2cc(C(=O)NCc3cc(C(C)C)no3)no2)cc(C)c1Cl`, for which the activation in assay [1] is 0.91%; in assay [2], 7.69% (active); in assay [3], 20.9% (active); in assay [4], 0.62%.

As to `O=C(Nc1ccn(Cc2ccccc2)n1)c1cccc(F)c1`, the activation in assay [1] is 1.66%; in assay [2], 7.02% (active); in assay [3], 15.6% (active); in assay [4] it was 0.7%.

As for `NC(=O)c1ccccc1N=Cc1ccc2ccccc2c1`, the activation in assay [1] is 0.6%; in assay [2], 5.79% (active); in assay [3], 15.7% (active); in assay [4], 0.4%.

As for `Cc1cccc(/C(N)=N/OC(=O)c2ccccc2Cl)c1`, the activation in assay [1] was 2.08%; in assay [2], 15.3% (active); in assay [3], 21.4% (active); in assay [4], 1.18%.

For the compound `Cn1c(=NC(=O)C2CC2)sc2cc(F)cc(F)c21`, the activation in assay [1] is -0.11%; in assay [2] it was 5.5%; in assay [3], 5.29%; in assay [4] it was 0.25%.

As for `COc1ccc(C2=NN(C(=O)c3ccccc3C(=O)O)C(c3ccccc3O)C2)cc1` (stereo unspecified), the activation in assay [1] is 0.16%; in assay [2], 2.72%; in assay [3], 4.93%; in assay [4] it was 0.19%.

Take `Cc1ccc(-n2cc3ccc([N+](=O)[O-])cc3n2)cc1`: the activation in assay [1] was 2.14%; in assay [2], 6.7% (active); in assay [3] it was 22.6% (active); in assay [4], 0.97%.

For the compound `Brc1ccccc1C1N=C(c2ccccc2)NO1` (stereo unspecified), the activation in assay [1] is 1.08%; in assay [2] it was 11.3% (active); in assay [3], 19.6% (active); in assay [4], 0.87%.

On to `Cc1ccc(NC(=O)c2cc3ccccc3o2)cc1`, for which the activation in assay [1] was 1.5%; in assay [2], 7.27% (active); in assay [3] it was 22% (active); in assay [4] it was 0.74%.

On to `COc1ccc2nc(-c3ccccn3)ccc2c1`, for which the activation was 1.86% in assay [1], 11.8% (active) in assay [2], 16.7% (active) in assay [3] and 1.05% in assay [4].

Regarding `COc1ccc(-c2cn3cccnc3n2)cc1`, the activation in assay [3] was 9.37%; in assay [4], 0.23%.

`O=C(Nc1ccccc1)c1ccc2c(c1)OCCCO2`: the activation was 19.7% (active) in assay [3] and 1.02% in assay [4].

Regarding `Cc1cccc(NC(=O)/C=C/c2ccc3c(c2)OCO3)n1`, the figures for the activation in assay [3] and in assay [4] were 18.1% (active) and 0.84%, respectively.

For the compound `O=C(NCCOc1ccccc1)c1ccccc1F`, the activation in assay [3] was 12.7% (active); in assay [4], 0.64%.

As to `CC(=O)c1ccccc1NC(=O)COC(=O)C1COc2ccccc2O1` (stereo unspecified), the activation in assay [3] is -0.02%; in assay [4] it was 0.04%.

Turning to `CCCNC(=O)c1c(Cl)cnn1-c1ccc(C)cc1`, the activation in assay [3] is 9.95%; in assay [4] it was 0.55%.

As for `N#CC1(Nc2ccc(-c3ccc(Cl)cc3)cc2)CCCC1`, the results for the activation in assay [3] and in assay [4] were 8.29% and 0.34%, respectively.

In the case of `CC(C)c1cc(C(N)=O)c(NC(=O)c2cccc(COc3ccc(Br)cc3)c2)s1`, the results for the activation in assay [3] and in assay [4] were 14% (active) and 0.51%, respectively.

As for `COc1ccc(NC(=O)c2ccc(OC)cc2)cc1`, the activation is 15.9% (active) in assay [3] and 0.75% in assay [4].

On to `O=C(NCCc1ccc(F)cc1)c1ccc2nccnc2c1`, for which the figures for the activation in assay [3] and in assay [4] were 17% (active) and 0.74%, respectively.

Consider `Cc1ccc(NC(=O)c2ccco2)cc1`, for which the values for the activation in assay [3] and in assay [4] were 11.2% (active) and 0.49%, respectively.

Regarding `O=C(NC1CCC1)c1ccc(C#CC2CC2)cn1`, the results for the activation in assay [3] and in assay [4] were 13.4% (active) and 0.57%, respectively.

For `O=C(Nc1ccc(C2CC2(Cl)Cl)cc1)c1cccc([N+](=O)[O-])c1` (stereo unspecified), the activation in assay [3] is 15.2% (active); in assay [4], 0.56%.

Consider `COc1ccc(NC(=O)Nc2ccc3nsnc3c2)cc1`, for which the activation in assay [3] is 13.8% (active); in assay [4], 0.54%.

Turning to `COc1ccc(CNC(=O)COc2ccccc2C(=O)c2cnn(-c3ccccc3)c2)cc1OC`, the activation in assay [3] is 10.3%; in assay [4], 0.65%.

For `O=C(NCCc1c[nH]c2ccccc12)c1cc2ccccc2oc1=O`, the activation in assay [3] was 13.4% (active); in assay [4] it was 0.56%.

Turning to `Fc1ccccc1-c1cc2cc3c(cc2cn1)OCO3`, the activation is 18.4% (active) in assay [3] and 0.79% in assay [4].

On to `Cc1ccsc1C(=O)N/N=C/c1ccc([N+](=O)[O-])cc1`, for which the activation in assay [3] was 15.8% (active); in assay [4], 0.59%.
